In the library only some 2.9% were active in any assay of this set; here they are far more common.
core dimer inh: HCV core protein dimerization inhibition. TR-FRET GST/Flag-core106 dimerization, 1536-well. inhibition, % at 5 µM. 300,000 tested, 0.33% active. AID 1899;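 active = inhibition above the mean of all tested compounds plus 3 SD, set per screening campaign, cut at about 45% in these data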
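Test system: GST/Flag-tagged HCV core106 proteins; Medium: KF-containing HEPES buffer, pH 7.45, DTT, CHAPS, BSA; Times: compound-protein-antibody incubation 4 h at 22.5 °C; Detection: TR-FRET 671 and 617 nm emission; Benchmarks: wells lacking GST-core106 and wells with excess unlabelled core106.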
NS3 helicase inh: blocks Hepatitis C virus NS3 helicase unwinding; NS3 helicase DNA unwinding, Cy5 molecular beacon fluorescence; inhibition, % at 10.9 µM; 290,000 tested, 0.56% active;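 active = inhibition above the mean of all tested compounds plus 3 SD, set per campaign, cut at about 35% in these data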
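Compound dosing – single dose, 10.9 µM nominal final, DMSO 0.8% final · System – NS3 helicase fragment of HCV · Buffer or medium – MOPS pH 6.5, MgCl2, DTT, Tween20, BSA · Signal – Cy5 beacon fluorescence read at start and 1 h · Also added – annealed dual-labelled DNA beacon duplex, ATP-started · Schedule – 1 h at 25 °C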
ABHD5-PLIN5 inh: inhibitors of human ABHD5-perilipin-5 interaction; Q00G26+Q8WTS1; Split G. princeps luciferase complementation, luminescence, 4 h; inhibition, % at 4 µM; 360,000 tested, 0.78% active; AID 602281;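 active = inhibition above the mean inhibition across every tested compound plus 3 SD, cut at about 22% in these data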
A3A deaminase: blocks human APOBEC3A ssDNA deamination. inhibition, % at 20 µM. recombinant A3A, FAM/TAMRA ssDNA deamination fluorescence. 330,000 tested, 0.41% active. P31941;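 active = at least 40% inhibition at 20 µM here, with at most 30% in a related deaminase screen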
Target sequence (P31941 whole entry, looked up): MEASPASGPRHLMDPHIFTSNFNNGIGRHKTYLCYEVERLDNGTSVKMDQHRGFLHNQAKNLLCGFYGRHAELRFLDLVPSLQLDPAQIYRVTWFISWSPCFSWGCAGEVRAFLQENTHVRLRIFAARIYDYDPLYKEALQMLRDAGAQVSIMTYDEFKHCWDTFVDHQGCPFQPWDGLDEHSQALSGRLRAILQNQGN
APOBEC3G inh: APOBEC3G (human) deaminase inhibition. Q9HC16. recombinant A3G, ssDNA deamination FAM/TAMRA fluorescence. inhibition, % at 20 µM. 330,000 tested, 0.28% active. AID 493012;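 active = inhibition of at least 40% at 20 µM, with no more than 30% in the related APOBEC3A deaminase screen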
Target sequence (Q9HC16 whole entry, looked up): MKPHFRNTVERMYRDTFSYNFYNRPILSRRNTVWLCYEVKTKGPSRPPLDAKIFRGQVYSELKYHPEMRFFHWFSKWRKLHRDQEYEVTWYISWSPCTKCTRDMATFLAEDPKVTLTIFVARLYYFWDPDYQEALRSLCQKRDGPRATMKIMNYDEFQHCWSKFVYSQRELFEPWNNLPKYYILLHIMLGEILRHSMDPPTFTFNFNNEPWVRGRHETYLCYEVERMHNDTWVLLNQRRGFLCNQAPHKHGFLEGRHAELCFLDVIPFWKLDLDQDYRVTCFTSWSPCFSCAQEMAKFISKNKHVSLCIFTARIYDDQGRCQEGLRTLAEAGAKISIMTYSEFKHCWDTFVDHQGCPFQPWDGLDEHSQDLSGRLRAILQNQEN
PRMT1 inh: inhibitors of human PRMT1 | 370,000 tested, 1.3% active | Q99873 | inhibition, % at 2.79 µM | AID 652257 | recombinant PRMT1, activity-based probe fluorescence polarization;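 active = inhibition above about 21% made by adding two undisclosed values, limit read from the data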
NS3 hel confirm: confirmation of Hepatitis C virus NS3 helicase inhibitors; shares compounds with NS3 helicase inh; NS3 helicase DNA unwinding, Cy5 molecular beacon fluorescence; inhibition, % at 10.9 µM; 1,600 tested, 31% active; AID 1943;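 active = inhibition above the mean of all tested compounds plus 3 SD, cutoff set per campaign, cut at about 36% in these data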
FID counter trip: displaces DNA intercalator in HCV helicase counter-screen | AID 1945 | shares compounds with NS3 helicase inh | inhibition, % at 7.9 µM | 1,600 tested, 4% active | DNA fluorescent intercalator displacement, fluorescence; in the data active = inhibition above about 37%;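 also: higher means more displacement of ethidium bromide from the DNA hairpin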
Large screens that a line does not name were inactive (follow-up assays come after a bar, where shown).

O=[N+]([O-])c1cc(O)c(O)c([N+](=O)[O-])c1	PRMT1 inh 32 (no result: NS3 helicase inh)
CCN(CC)C(=O)Cn1cc(/C=C2\C(=O)NC(=O)N(c3ccccc3F)C2=O)c2ccccc21	ABHD5-PLIN5 inh 23
O=C(NCCN1CCC2(CC1)C(=O)NCN2c1ccccc1)c1ccc(Cl)cc1	none (no result: core dimer inh, NS3 helicase inh, ABHD5-PLIN5 inh, A3A deaminase, APOBEC3G inh)
CC1=C(C(=O)O)N2C(=O)[C@@H](NC(=O)CCCC(=O)O)[C@H]2SC1	PRMT1 inh 23
Cc1ccc(-n2c(C)cc(/C=C3/C(=O)NC(=O)N(Cc4ccco4)C3=O)c2C)cc1	NS3 helicase inh 63 | NS3 hel confirm inactive | FID counter trip inactive
CCOP(=O)(NC(C)C)Oc1ccc(SC)c(C)c1 (stereo not drawn)	none (no result: core dimer inh, NS3 helicase inh, A3A deaminase, APOBEC3G inh)
COc1cc(O)c(C(=O)O)c(-c2cc(O)c(O)cc2C)c1	PRMT1 inh 67 (no result: NS3 helicase inh)
C=C1C(=O)O[C@H]2C[C@@H](C)[C@@H]3C=CC(=O)[C@@]3(C)C[C@H]12	none (no result: NS3 helicase inh, ABHD5-PLIN5 inh)
O=[N+]([O-])c1cnc[nH]1	none (no result: NS3 helicase inh)
COc1cc2c(cc1OC)C(C1c3cc4c(cc3CCN1C)OCO4)OC2=O (stereo not drawn)	none
C=C1C(=O)O[C@@H]2C[C@@H](C)[C@@H]3C4OC4C(=O)[C@@]3(C)[C@@H](O)[C@H]12 (stereo partly drawn)	ABHD5-PLIN5 inh 48 (no result: NS3 helicase inh)
Cc1cc(/C=C2\C(=O)NC(=O)N(c3ccc(Cl)cc3)C2=O)c(C)n1-c1sc2c(c1C#N)CCCC2	core dimer inh 47
CCn1c(O)c(C=Nc2cc(Cl)ccc2Cl)c(=O)n(CC)c1=O	PRMT1 inh 22
COCCn1c(O)c(/C=N/NC(=O)CSC(=S)N2CCCC2)c(=O)[nH]c1=S	none (no result: core dimer inh, NS3 helicase inh)
CCCn1c(C)cc(C=O)c1C	none
CC(C)C[C@H]1N=C(c2ccccc2)c2ccccc2N(CC(=O)NC(C)(C)C)C1=O	none (no result: core dimer inh, NS3 helicase inh, ABHD5-PLIN5 inh, A3A deaminase, APOBEC3G inh)
Cc1ccccc1-n1c(C)cc(/C=C2/C(=O)NC(=O)N(Cc3ccco3)C2=O)c1C	NS3 helicase inh 40 | NS3 hel confirm inactive | FID counter trip inactive
Cc1cccc(N2C(=O)NC(=O)/C(=C\c3cccn3-c3ccc(Cl)cc3)C2=O)c1	ABHD5-PLIN5 inh 30
C=CCN(CC#CCO)Cc1ccc(OC)cc1OC	none (no result: core dimer inh, NS3 helicase inh, ABHD5-PLIN5 inh, A3A deaminase, APOBEC3G inh)
CC1Oc2cc3c(-c4c(O)cc(O)c5c(O)c6c(cc45)OC(C)C(C)C6=O)c(O)cc(O)c3c(O)c2C(=O)C1C (stereo not drawn)	NS3 helicase inh 50 (no result: PRMT1 inh) | NS3 hel confirm 96 | FID counter trip 64
C/C(=N\N1CCCCC1c1cccnc1)c1c(O)n(C2CCCCC2)c(=S)[nH]c1=O (stereo not drawn)	none
BrCC(Br)C1CCC(Br)C(Br)C1 (stereo not drawn)	none (no result: core dimer inh, NS3 helicase inh)
COc1ccc(Cl)cc1N=Cc1c(O)n(C)c(=O)n(C)c1=O	none
C=C1C(=O)OC2C1CCC(C)C1(O)C=CC(=O)C21C (stereo not drawn)	none (no result: core dimer inh, NS3 helicase inh, A3A deaminase, APOBEC3G inh)
O=C1NC(=S)N(c2ccc(F)cc2)C(=O)/C1=C/c1ccco1	core dimer inh 77 (no result: ABHD5-PLIN5 inh, PRMT1 inh)
Cc1ccc(-c2nc(N(C)C3CCN(C)CC3)c3ccccc3n2)cc1	NS3 helicase inh 38 | NS3 hel confirm inactive | FID counter trip 84
COC(=O)[C@@H]1N=C(c2ccc(OC)cc2)O[C@]12C(=O)N(Cc1ccccc1)c1ccccc12	none (no result: core dimer inh, NS3 helicase inh, A3A deaminase, APOBEC3G inh)
CN1CCN(c2ccc([N+](=O)[O-])c3no[n+]([O-])c23)CC1	PRMT1 inh 112 (no result: A3A deaminase, APOBEC3G inh)
CC1(C)N2CC3([N+](=O)[O-])CN1CC([N+](=O)[O-])(C2)C3	none
O=[N+]([O-])c1ccc(N(CCO)CCO)c2c1no[n+]2[O-]	none (no result: core dimer inh, NS3 helicase inh, A3A deaminase, APOBEC3G inh)
COc1cc(/C=C2\C[C@H]3[C@@H]4CC=C5C[C@@H](N6CCCC6)CC[C@]5(C)[C@H]4CC[C@]3(C)[C@H]2O)cc(OC)c1OC	none (no result: core dimer inh, NS3 helicase inh, A3A deaminase, APOBEC3G inh)
CCn1nc(-c2ccccc2)nc2c(=O)n(C)c(=O)nc1-2	core dimer inh 48 (no result: PRMT1 inh)
CC(=O)Nc1nnc(CCN(CCc2nnc(NC(C)=O)s2)[N+](=O)[O-])s1	none
